Laboratory results: ChEMBL document CHEMBL5252510, “A Novel Potent Oral Series of VEGFR2 Inhibitors Abrogate Tumor Growth by Inhibiting Angiogenesis” (J Med Chem, 2016)
Calls of active or inactive are those of the source. The rule behind the calls is not given here.

Tests used:
[1] = Antitumor activity against rat BN472 cell implanted in Brown-Norway rat assessed as tumor growth inhibition by measuring T/C ratio at 3 mg/kg, po qd measured upto 14 days; type: functional; details: time <= 14 day
Procedure, shortened: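 Female Brown-Norway rats (160-180 g) given 3 mm³ BN472 tumor fragments in mammary fat pads; at about 200 mm², randomized into groups of 7-8 and dosed orally with compound or PEG300 vehicle over 14 days; tumor growth followed, T/C computed; significance by 2-way RM-ANOVA.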

[2] = target: Proto-oncogene tyrosine-protein kinase receptor Ret (Homo sapiens, UniProt P07949); assay: Inhibition of human recombinant GST-fused RET expressed in baculovirus expression system using poly-Glu-Tyr (4:1) as substrate measured after 10 mins in presence of gamma-[33P]-ATP by scintillation counting analysis
Procedure, shortened: (§1)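 GST-fused kinase domains were expressed in baculovirus and purified on glutathione-Sepharose. 10 min at ambient temperature, stopped with EDTA. Filter binding and scintillation counting. IC50 by linear regression of percent inhibition.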

[3] = target: Mast/stem cell growth factor receptor Kit (Homo sapiens, UniProt P10721); assay: Inhibition of human recombinant GST-fused c-KIT expressed in baculovirus expression system using poly-Glu-Tyr (4:1) as substrate measured after 10 mins in presence of gamma-[33P]-ATP by scintillation counting analysis; procedure, shortened: as §1
[4] = target: Receptor tyrosine-protein kinase erbB-2 (Homo sapiens, UniProt P04626); assay: Inhibition of ERBB2 (unknown origin) autophosphorylation expressed in human BT-474 cells by ELISA-based assay; type: cell-based
Procedure, shortened: (§2)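 Cells were stimulated with the respective ligand. Receptor tyrosine kinase autophosphorylation in the presence of compound was quantified by ELISA.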

[5] = target: Platelet-derived growth factor receptor beta (Homo sapiens, UniProt P09619); assay: Inhibition of PDGFR (unknown origin) autophosphorylation expressed in mouse BALB/3T3 clone A31 cells by ELISA-based assay; type: cell-based; procedure, shortened: as §2
[6] = Half-life in OFA rat at 2.5 mg/kg, iv measured upto 24 hrs by HPLC/UV analysis; type: ADME, organism-based; details: in vivo
Procedure, shortened: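 Catheters were placed in the femoral artery and vein of female OFA rats, followed by 96 h recovery. IV doses went into the femoral vein: 2.5 mg/kg in ethanol/dimethylisosorbide/PEG400/5 % glucose (10/15/35/40), or 1 mg/kg in NMP/PEG200 (30:70). Plasma samples at 5, 15, 30 min and 1, 2, 4, 6, 8, 24 h. Parameters reported over 24 h. n=2–4.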

[7] = Volume of distribution at steady state in OFA rat at 2.5 mg/kg, iv measured upto 24 hrs by HPLC/UV analysis; type: ADME, organism-based; details: in vivo, read-out: Vdss
Procedure, shortened: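 Female OFA rats with femoral artery and vein catheters, 96 h recovery. IV into femoral vein: 2.5 mg/kg in ethanol/dimethylisosorbide/PEG400/D5W (10/15/35/40) or 1 mg/kg in NMP/PEG200 (30:70). Plasma sampled at 5, 15, 30 min, 1, 2, 4, 6, 8, 24 h; drug measured by HPLC (UV or MS-MS stated); parameters dose normalized, n=2-4.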

[8] = Oral bioavailability in OFA rat at 25 mg/kg measured upto 24 hrs by HPLC/UV analysis; type: ADME, organism-based; details: in vivo
Procedure, shortened: (§3)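 Female OFA rats, femoral artery/vein catheterized and recovered 96 h. Oral gavage of a micronized suspension in 0.5 % carboxymethyl cellulose at 25 or 3 mg/kg. Bioavailability taken against femoral-vein iv dosing. Plasma sampled 5 min–24 h (9 time points).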

[9] = target: T1, Vascular endothelial growth factor receptor 2 (Homo sapiens, UniProt P35968); assay: Inhibition of human recombinant GST-fused VEGFR2 kinase domain transphosphorylation expressed in baculovirus expression system using poly-Glu-Tyr (4:1) as substrate measured after 10 mins in presence of gamma-[33P]-ATP by scintillation counting analysis
[10] = target: Serine/threonine-protein kinase B-raf (Homo sapiens) (UniProt P15056); assay: Inhibition of human recombinant GST-fused BRAF expressed in baculovirus expression system using poly-Glu-Tyr (4:1) as substrate measured after 10 mins in presence of gamma-[33P]-ATP by scintillation counting analysis; procedure, shortened: as §1
[11] = target: T1, Vascular endothelial growth factor receptor 2; assay: Inhibition of VEGF-induced human VEGFR2 autophosphorylation expressed in HUVEC cells measured after 2 hrs by chemiluminescence assay; type: cell-based
[12] = target: Insulin receptor (Homo sapiens, UniProt P06213); assay: Inhibition of INSR (unknown origin) autophosphorylation expressed in […] by ELISA-based assay; type: cell-based; procedure, shortened: as §2
[13] = target: Epidermal growth factor receptor (Homo sapiens, UniProt P00533); assay: Inhibition of EGFR (unknown origin) autophosphorylation expressed in human A-431 cells by ELISA-based assay; type: cell-based; procedure, shortened: as §2
[14] = target: Mast/stem cell growth factor receptor Kit (Homo sapiens, UniProt P10721, K642E); assay: Inhibition of KIT K642E mutant (unknown origin) autophosphorylation expressed in human GIST882 cells by ELISA-based assay; type: cell-based; procedure, shortened: as §2
[15] = species on record: Mus musculus; assay: Antiangiogenic activity in C57BL/6jNpa mouse harbouring mouse B16-BL6 cells assessed as reduction in iAUEC level measured after 3 days by DCE-MRI assay relative to control; type: functional; set-up: scale not given: the % may be the effect or the level left; details: time 3 day
Procedure, shortened: (§4)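 C57BL/6JNpa mice bearing B16/BL6 cervical lymph-node metastases, at least 8 per group, anaesthetized and given contrast agent; DCE-MRI Ktrans and iAUEC (permeability) and Vp (plasma volume) measured before and again after daily treatment; change per mouse recorded, mean ± SEM, one-way ANOVA with Holm-Sidak comparisons versus vehicle.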

[16] = species on record: Mus musculus; assay: Antiangiogenic activity in C57BL/6jNpa mouse harbouring mouse B16-BL6 cells assessed as reduction in tumor plasma volume by measuring T/C ratio measured after 3 days by DCE-MRI assay; type: functional; details: time 3 day; procedure, shortened: as §4
[17] = tested on: Mus musculus; assay: Anti-angiogenesis activity in FVB mouse model assessed as inhibition of VEGF-induced tissue weight at 0.3 mg/kg, po qd treated for 4 to 6 hrs prior to chamber implantation and continuing for 4 days measured after 24 hrs post last dose; type: functional, organism-based; details: time 5.0 day
Procedure, shortened: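 Female FVB mice (18-20 g), porous chambers with VEGF (2 μg/mL) in 0.8 % w/v agar containing heparin 20 U/mL implanted s.c. in flank; compound p.o. once daily in 100 % PEG200 (5 mL/kg) from 4-6 h before implantation for 4 days; tissue removed 24 h after last dose, weighed, lysate assayed for TIE-2 by sandwich ELISA; n=6 per dose, mean ± SEM.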

[18] = Half life in Sprague-Dawley rat at 50 mg/kg, po measured upto 24 hrs by HPLC/UV analysis; type: ADME, organism-based; details: in vivo
Procedure, shortened: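 Female Sprague Dawley rats, 8 weeks old, catheterized. Oral suspension in 0.5 % carboxymethyl cellulose at 50 mg/kg, n=3. Bioavailability taken against 3 mg/kg iv. Plasma sampled 5 min–24 h. Cmax and AUC(0–∞) dose-normalized.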

[19] = Dose normalized Cmax in OFA rat at 3 mg/kg, po measured upto 24 hrs by HPLC/UV analysis; type: ADME, organism-based; details: in vivo; procedure, shortened: as §3

Row | inhibition [2] | IC50 [3] | IC50 [4] | IC50 [5] | half-life [6] | Vd [7] | bioavailability [8] | IC50 [9] | inhibition [10] | IC50 [11] | IC50 [12] | IC50 [13] | IC50 [14] | half-life [18] | Cmax/dose [19] | Structure (SMILES) | T/C [1] | Activity [15] | T/C [16] | Activity [17]
1 | Active | > 10000 nM | > 500 nM | 30 nM | 2 h | 1.3 L/kg | 35% | 9 nM | Active | 2.9 nM | > 500 nM | > 500 nM | 30 nM |  |  | Nc1nccc(Oc2ccc3c(C(=O)Nc4cccc(C(F)(F)F)c4)cccc3c2)n1 | 35.5 |  |  | 
2 |  |  |  |  |  |  |  |  |  |  |  |  |  | 4.5 h |  | Nc1nccc(Oc2ccc3c(C(=O)Nc4ccc(F)c(C(F)(F)F)c4)cccc3c2)n1 | 5.6 | 65% | 0.36 | Active
3 |  |  |  |  |  |  |  |  |  |  |  |  |  | 10.1 h |  | Nc1cc(Oc2ccc3c(C(=O)Nc4cccc(C(F)(F)F)c4)cccc3c2)ncn1 |  |  |  | 
4 | Active | > 2000 nM | > 500 nM | 30 nM |  |  |  | 2.7 nM | Active | 3 nM | > 500 nM | > 500 nM | 30 nM |  | 1570 nM | O=C(Nc1cccc(C(F)(F)F)c1)c1cccc2cc(Oc3cc(CO)ncn3)ccc12 [BFH-772] |  |  |  | Active
